Results on 54 variants are retold here after the RNAGym collection of RNA variant scans (doi:10.1101/gad.245936.114).

Sequences and labels used below:
B1: tRNA (parent)
chain: CUCUCGGUAGCCAAGUUGGUUUAAGGCGCAAGACUUUAAUUUAUCACUACGAAAUCUUGAGAUCGGGCGUUCGACUCGCCCCCGGGAGAUUUUUUCCUCGAGCAA

This sample holds only a part of the variants without activity.

The variants in this data set derive from B1. The data set is described as follows: nonsense suppression (GFP-seq) (ratio to wild type); higher = more function; SUP4oc tRNA, yeast GFP reporter sort-seq. In outline:
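Yeast were grown in raffinose/galactose medium with 80 mg/L adenine, each strain bearing a genome-integrated ochre-suppressor tRNA variant from a ~3% random-mutation library, a galactose-driven GFP ochre reporter, and RFP. After sorting into GFP/RFP bins, every bin was sequenced on an Illumina platform at phred ≥30. The GFPSEQ value, a measure of nonsense suppression, is the weighted bin median GFP/RFP relative to the unmutated parent tRNA, using each variant's estimated cell share per bin as the weight. Only variants with ≥100 reads and ≥30 cells were included.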
On to CUCUCGGUAGCCAAGUUGGUUUAAGGCGCAAGACUUUAAUUUAUCACUACGAAAUCUUGAGAGCGGGCGUUCGACUCGCCCCCCGGAGAUUUUUUCCUCGAGCAA, for which the nonsense suppression is 0.0283.
The same measure for CUCUCGGUAGCCAAGUUGGUUUAAGGCGCAAGACUUUAAUUUAUCACUACGAAAUCUUGAGAACGGGCGUUCGACUCACCCCCGGGAGAUUUUUUCCUCGAGCAA: 0.06; for CUCUCGGUAGCCAAGUUGGUUUAAGGCGCAAGACUUUAAUUUAUCACUACGAAAUCUUGAGAUCUGGCGUUCGACUCGCCCCCGGAAGAUUUUUUCCUCGAGCAA: at most 0.026; for CUCUCGGUAGCCAAGUUGGUUUAAGGCGCAAGACUUUAAUUUAUCACUACGAAAUCUUGAGAUCCCGCGUUCGACCCGCCCCCGGGAGAUUUUUUCCUCGAGCAA: 0.793.
The same measure for CUCUCGGUAGCCAAGUUGGUUUAAGGCGCAAGACUUUAAUUUAUCACUACGAAAUCUUGAGACCGGGCGUUCGACUCGCCCUCGGGAGAUUUUUUCCUCGAGCAA: 0.449.
Under CUCUCGGUAGCCAAGUUGGUUUAAGGCGCAAGACUUUAAUUUAUCACUACGAAAUCUUGAGAUCCGGCGUUCGACUCGCCGCCGGGAGAUUUUUUCCUCGAGCAA stands 1.06; under CUCUCGGUAGCCAAGUUGGUUUAAGGCGCAAGACUUUAAUUUAUCACUACGAAAUCUUGAGACCGGGCGUUCGACCCGCCCCCGGGAGAUUUUUUCCUCGAGCAA, 0.693.
Consider CUCUCGGUAGCCAAGUUGGUUUAAGGCGCAAGACUUUAAUUUAUCACUACGAAAUCUUGAGACCGGGUGUUCGACUCGCCCCCGGGAGAUUUUUUCCUCGAGCAA, for which the nonsense suppression stood at 0.228.
For the variant CUCUCGGUAGCCAAGUUGGUUUAAGGCGCAAGACUUUAAUUUAUCACUACGAAAUCUUGAGAGCGGGCGUUCGACUCGCCCCCGGGUGAUUUUUUCCUCGAGCAA, the nonsense suppression stood at 0.0518.
CUCUCGGUAGCCAAGUUGGUUUAAGGCGCAAGACUUUAAUUUAUCACUACGAAAUCUUGAGACCGGGCGUUCAACUCGCCCCCGGGAGAUUUUUUCCUCGAGCAA: the nonsense suppression was determined as 0.11.
In the case of CUCUCGGUAGCCAAGUUGGUUUAAGGCGCAAGACUUUAAUUUAUCACUACGAAAUCUUGAGACCGGGCGUUCGACUCGCCUCCGGGAGAUUUUUUCCUCGAGCAA, the nonsense suppression is 0.142.
The same measure for CUCUCGGUAGCCAAGUUGGUUUAAGGCGCAAGACUUUAAUUUAUCACUACGAAAUCUUGAGAUGGGGCGUUCGACUCGCCCCCGCGAGAUUUUUUCCUCGAGCAA: at most 0.026; for CUCUCGGUAGCCAAGUUGGUUUAAGGCGCAAGACUUUAAUUUAUCACUACGAAAUCUUGAGACCGGGCGUUCGAAUCGCCCCCGGGAGAUUUUUUCCUCGAGCAA: 1.04; for CUCUCGGUAGCCAAGUUGGUUUAAGGCGCAAGACUUUAAUUUAUCACUACGAAAUCUUGAGACCGGGCGUUCGAUUCGCCCCCGGGAGAUUUUUUCCUCGAGCAA: 1.1.
Under CUCUCGGUAGCCAAGUUGGUUUAAGGCGCAAGACUUUAAUUUAUCACUACGAAAUCUUGAGAUCCGGCGUUCGACUCGCCCCCGGGAAAUUUUUUCCUCGAGCAA stands at most 0.026; under CUCUCGGUAGCCAAGUUGGUUUAAGGCGCAAGACUUUAAUUUAUCACUACGAAAUCUUGAGACCGGGCGUUCGACUCGCCCCCGAGAGAUUUUUUCCUCGAGCAA, 1.06; under CUCUCGGUAGCCAAGUUGGUUUAAGGCGCAAGACUUUAAUUUAUCACUACGAAAUCUUGAGAUCAGGCGUUCCACUCGCCCCCGGGAGAUUUUUUCCUCGAGCAA, at most 0.026.
The same measure for CUCUCGGUAGCCAAGUUGGUUUAAGGCGCAAGACUUUAAUUUAUCACUACGAAAUCUUGAGAGCGGGCGUUCGACUCGCUCCCGGGAGAUUUUUUCCUCGAGCAA: at most 0.026; for CUCUCGGUAGCCAAGUUGGUUUAAGGCGCAAGACUUUAAUUUAUCACUACGAAAUCUUGAGAGCGGGCGCUCGAUUCGCCCCCGGGAGAUUUUUUCCUCGAGCAA: 0.099.
For the variant CUCUCGGUAGCCAAGUUGGUUUAAGGCGCAAGACUUUAAUUUAUCACUACGAAAUCUUGAGAUUGGGCGUGCGACUCGCCCCCGGGAGAUUUUUUCCUCGAGCAA, the nonsense suppression was at most 0.026.
Consider CUCUCGGUAGCCAAGUUGGUUUAAGGCGCAAGACUUUAAUUUAUCACUACGAAAUCUUGAGAGCGUGCGUUCGACUCGCCCCCAGGAGAUUUUUUCCUCGAGCAA, for which the nonsense suppression was at most 0.026.
Under CUCUCGGUAGCCAAGUUGGUUUAAGGCGCAAGACUUUAAUUUAUCACUACGAAAUCUUGAGAGCGGGCGUUCGACUCGCCCCCGGGAGGUUUUUUCCUCGAGCAA stands 0.0674.
Under CUCUCGGUAGCCAAGUUGGUUUAAGGCGCAAGACUUUAAUUUAUCACUACGAAAUCUUGAGAGCGGGCGUUCGACUCUCCCCCGGGAGAUUUUUUCCUCGAGCAA stands 0.0445.
CUCUCGGUAGCCAAGUUGGUUUAAGGCGCAAGACUUUAAUUUAUCACUACGAAAUCUUGAGAGCGGGCGUUCGACUCACCCCCGGGAGAUUUUUUCCUCGAGCAA: the nonsense suppression stood at 0.0891.
Under CUCUCGGUAGCCAAGUUGGUUUAAGGCGCAAGACUUUAAUUUAUCACUACGAAAUCUUGAGACCGGGCGUUCGGCUCGCCCCCGGGAGAUUUUUUCCUCGAGCAA stands 0.0264; under CUCUCGGUAGCCAAGUUGGUUUAAGGCGCAAGACUUUAAUUUAUCACUACGAAAUCUUGAGAUGGGGCGUUUGACUCGCCCCCGGGAGAUUUUUUCCUCGAGCAA, at most 0.026; under CUCUCGGUAGCCAAGUUGGUUUAAGGCGCAAGACUUUAAUUUAUCACUACGAAAUCUUGAGAGCGGGCGUUCGACUCGCCCCCGAGAGAUUUUUUCCUCGAGCAA, 0.787.
Under CUCUCGGUAGCCAAGUUGGUUUAAGGCGCAAGACUUUAAUUUAUCACUACGAAAUCUUGAGAUCAGGCGUUCGACUCACCCCCGGGAGAUUUUUUCCUCGAGCAA stands 0.0493.
The same measure for CUCUCGGUAGCCAAGUUGGUUUAAGGCGCAAGACUUUAAUUUAUCACUACGAAAUCUUGAGAUCAGGCGUUCGACUCCCCCCCGGGAGAUUUUUUCCUCGAGCAA: at most 0.026; for CUCUCGGUAGCCAAGUUGGUUUAAGGCGCAAGACUUUAAUUUAUCACUACGAAAUCUUGAGAUUGGGCGUUCGACUCGCCACCGGGAGAUUUUUUCCUCGAGCAA: at most 0.026.
With CUCUCGGUAGCCAAGUUGGUUUAAGGCGCAAGACUUUAAUUUAUCACUACGAAAUCUUGAGAUGGGGCGCUCGACUCGCCCCCUGGAGAUUUUUUCCUCGAGCAA, the nonsense suppression was at most 0.026.
Under CUCUCGGUAGCCAAGUUGGUUUAAGGCGCAAGACUUUAAUUUAUCACUACGAAAUCUUGAGAGCGGGCGUUUGACUCGCCCCCGGGAGAUUUUUUCCUCGAGCAA stands 0.0334; under CUCUCGGUAGCCAAGUUGGUUUAAGGCGCAAGACUUUAAUUUAUCACUACGAAAUCUUGAGAACGGGCGUUCGACUCGCCCCCGAGAGAUUUUUUCCUCGAGCAA, 1.09.
The same measure for CUCUCGGUAGCCAAGUUGGUUUAAGGCGCAAGACUUUAAUUUAUCACUACGAAAUCUUGAGAACGGGCGUUCGACUCGCCCCCGUGAGAUUUUUUCCUCGAGCAA: 0.23.
CUCUCGGUAGCCAAGUUGGUUUAAGGCGCAAGACUUUAAUUUAUCACUACGAAAUCUUGAGAACGGACGUUCGACUCGCCCCCGGGAGAUUUUUUCCUCGAGCAA: the nonsense suppression is at most 0.026.
The same measure for CUCUCGGUAGCCAAGUUGGUUUAAGGCGCAAGACUUUAAUUUAUCACUACGAAAUCUUGAGAUGGUGCGUUCGACUCGCCCCCGGGGGAUUUUUUCCUCGAGCAA: at most 0.026; for CUCUCGGUAGCCAAGUUGGUUUAAGGCGCAAGACUUUAAUUUAUCACUACGAAAUCUUGAGAGCGGGCGUUCAACUCGCCCCCGGGAGAUUUUUUCCUCGAGCAA: 0.189; for CUCUCGGUAGCCAAGUUGGUUUAAGGCGCAAGACUUUAAUUUAUCACUACGAAAUCUUGAGAUCCGGCGUUCGACACGCCCCCGGGAGAUUUUUUCCUCGAGCAA: at most 0.026.
Under CUCUCGGUAGCCAAGUUGGUUUAAGGCGCAAGACUUUAAUUUAUCACUACGAAAUCUUGAGAGCGGGCGUCCGACUCGCCCCCGGGAGAUUUUUUCCUCGAGCAA stands 0.028; under CUCUCGGUAGCCAAGUUGGUUUAAGGCGCAAGACUUUAAUUUAUCACUACGAAAUCUUGAGAGCGGGCGUUCGACCCGCCCCCGGGAGAUUUUUUCCUCGAGCAA, 0.0764; under CUCUCGGUAGCCAAGUUGGUUUAAGGCGCAAGACUUUAAUUUAUCACUACGAAAUCUUGAGAGCGGGCGUUCGACACGCCCCCGGGAGAUUUUUUCCUCGAGCAA, 0.433.
The same measure for CUCUCGGUAGCCAAGUUGGUUUAAGGCGCAAGACUUUAAUUUAUCACUACGAAAUCUUGAGAUCUGGCGUUCGACUCGCCCCCGAGAGAUUUUUUCCUCGAGCAA: at most 0.026; for CUCUCGGUAGCCAAGUUGGUUUAAGGCGCAAGACUUUAAUUUAUCACUACGAAAUCUUGAGAGCGGACGUUCGACUCGCCCCCGGGAGAUUUUUUCCUCGAGCAA: 0.0444.
Take CUCUCGGUAGCCAAGUUGGUUUAAGGCGCAAGACUUUAAUUUAUCACUACGAAAUCUUGAGAGCGGGCGUUCGACUCGCCCCCGGGAGAUUUUUUCCUCGAGCAA: the nonsense suppression turned out to be 1.14.
The same measure for CUCUCGGUAGCCAAGUUGGUUUAAGGCGCAAGACUUUAAUUUAUCACUACGAAAUCUUGAGACCGGGCGUUCGACUCGCCCCCGGGAGAUUUUUUCCUCGAGCAA: 1.05; for CUCUCGGUAGCCAAGUUGGUUUAAGGCGCAAGACUUUAAUUUAUCACUACGAAAUCUUGAGAGCGGGCAUUCGACUCGCCCCCGGGAGAUUUUUUCCUCGAGCAA: 0.116.
Under CUCUCGGUAGCCAAGUUGGUUUAAGGCGCAAGACUUUAAUUUAUCACUACGAAAUCUUGAGAACGGGCGUUCGACCCGCCCCCGGGAGAUUUUUUCCUCGAGCAA stands 0.748; under CUCUCGGUAGCCAAGUUGGUUUAAGGCGCAAGACUUUAAUUUAUCACUACGAAAUCUUGAGAUCUGACGUUCGACUCGCCCCCGGGAGAUUUUUUCCUCGAGCAA, at most 0.026.
Under CUCUCGGUAGCCAAGUUGGUUUAAGGCGCAAGACUUUAAUUUAUCACUACGAAAUCUUGAGACCGGGCGUUCGACUCUCCCCCGGGAGAUUUUUUCCUCGAGCAA stands 0.0499; under CUCUCGGUAGCCAAGUUGGUUUAAGGCGCAAGACUUUAAUUUAUCACUACGAAAUCUUGAGAGCGGGCGUUCGACUCGCCCUCGGGAGAUUUUUUCCUCGAGCAA, 0.0882; under CUCUCGGUAGCCAAGUUGGUUUAAGGCGCAAGACUUUAAUUUAUCACUACGAAAUCUUGAGAACGGGCGUUCGACUCGCCCCCGGUAGAUUUUUUCCUCGAGCAA, 0.0573.
In the case of CUCUCGGUAGCCAAGUUGGUUUAAGGCGCAAGACUUUAAUUUAUCACUACGAAAUCUUGAGAUGGGGCGUUCGACUCGACCCCGGGAGAUUUUUUCCUCGAGCAA, the nonsense suppression was at most 0.026.
The same measure for CUCUCGGUAGCCAAGUUGGUUUAAGGCGCAAGACUUUAAUUUAUCACUACGAAAUCUUGAGAUCAGGCGUUCGAAUCGCCCCCGGGAGAUUUUUUCCUCGAGCAA: 0.109; for CUCUCGGUAGCCAAGUUGGUUUAAGGCGCAAGACUUUAAUUUAUCACUACGAAAUCUUGAGAUCUGGCGUUCGACUCGCCCCCUGGAGAUUUUUUCCUCGAGCAA: at most 0.026.
